From PMC11914484 (Scientific Reports, 2025)
Each block holds one molecule with its values, some of them ahead of it. Ends that are not written are not given here.

What was measured:
[1] = Plasma stability, dog plasma; type: in vitro ADME
Outline: (§1)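 K2-EDTA plasma from male animals of each species was incubated with the test compound (1 µM) at 37 °C for 0–4 h, with propantheline bromide (1 µM) as control. Intact compound remaining was measured by LC-MS to give the half-life.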

[2] = Plasma stability, rabbit plasma; type: in vitro ADME
Outline: as §1

[3] = Plasma stability, rat plasma; type: in vitro ADME
Outline: as §1

[4] = Plasma stability, mini-pig plasma; type: in vitro ADME
Outline: as §1

[5] = system: plasma proteins; experiment: Plasma protein binding by rapid equilibration dialysis; type: in vitro ADME, mini-pig
Outline: (§2)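 Rapid equilibrium dialysis used K2-EDTA plasma from male animals of each species. The test compound (5 µM) was incubated for 2 h at 37 °C, with propranolol (1 µM) as control. Samples were analysed by LC-MS/MS, with response taken as the analyte-to-internal-standard peak area ratio. Unbound fraction = receiver-side response / donor-side response.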

[6] = system: plasma proteins; experiment: as above; type: in vitro ADME, rabbit
Outline: as §2

[7] = system: plasma proteins; experiment: as above; type: in vitro ADME, dog
Outline: as §2

[8] = system: plasma proteins; experiment: as above; type: in vitro ADME, rat
Outline: as §2

[9] = system: male and female New Zealand White rabbits; experiment: 14-Day repeated tolerability/toxicity study, intranasal; type: in vivo, rabbit; conditions: male and female rabbits, 0.1, 1 and 5 mg/kg BW/day, 14 days
Outline: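 GLP study run by a contract lab. Male and female New Zealand White rabbits were dosed intranasally with the test compound daily for 14 days at 0.1, 1.0 and 5.0 mg/kg body weight/day, followed by a 14-day recovery period, with toxicokinetics. Read-outs: local reaction, mortality, clinical signs, body weight, food consumption, clinical pathology, ophthalmoscopy, organ weight, haematology, coagulation, clinical chemistry and histopathology of a full tissue list.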

[10] = Safety of AmyP53 in mice; type: in vivo, mouse
Outline: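 C57BL/6 mice. Preliminary safety run in 5 young (4-month-old) mice: intranasal test compound, then 10 min later stereotaxic SNpc injection of test compound, then daily intranasal dosing for 7 days. Full study used 7 per group: saline, human α-synuclein protofibrils (50 µM in 0.9% NaCl, pre-incubated 37 °C for 3 days), or protofibrils plus test compound (100 µM). Injections were bilateral into the SNpc, 2.5 µL, under isoflurane. The co-treated group then received daily intranasal dosing for 35 days.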

[11] = system: male and female Wistar rats; experiment: Dose range finding, intranasal route; type: in vivo, rat; conditions: GLP, 0.2, 1 and 5 mg/kg BW every two days during five days
[12] = system: female Wistar rats; conditions: initial studies; cited from earlier work
[13] = system: male and female Sprague Dawley rats; experiment: 28-Day repeated dose toxicity, intranasal; type: in vivo, rat
[14] = cited from earlier work
[15] = biological target: rabbit plasma proteins; experiment: rapid equilibration dialysis
[16] = biological target: mini-pig plasma proteins; experiment: rapid equilibration dialysis
[17] = biological target: dog plasma proteins; experiment: rapid equilibration dialysis
[18] = biological target: rat plasma proteins; experiment: rapid equilibration dialysis
[19] = K2-EDTA plasma from male animals, 400 µL, 1 µM, 37 °C, 0–4 h, cold acetonitrile quench, LC-MS/MS
[20] = RED, K2-EDTA plasma from male animals, 2 h at 37 °C, AmyP53 5 µM, Propanolol 1 µM, LC-MS/MS
[21] = 5 mice, intranasal, then SNpc injection of AmyP53, then 7 days daily intranasal
[22] = 35-day treatment, SNpc co-injection then daily intranasal, n = 7 per group
[23] = rats, intranasal administration

Molecule: CC(C)NCC(O)COc1cccc2ccccc12 (stereo not shown) [Propranolol, reference compound]
bound to plasma protein %, mini-pig plasma [5, 20]: 85.2 ±0.9%
bound to plasma protein %, rabbit plasma [6, 20]: 74.8 ±1.1%
bound to plasma protein %, dog plasma [7, 20]: 86.5 ±1.0%
bound to plasma protein %, rat plasma [8, 20]: 89.8 ±0.1%

Molecule: KEGVLYVGHHTK [AmyP53]
half-life at 1 µM ([1]; male, dog, K2-EDTA plasma): 1.38 h
toxicity / tolerability of repeated intranasal administration in rabbits [9]: no systemic or local toxicity
half-life at 1 µM ([2]; male, rabbit, K2-EDTA plasma): 10 h
fraction unbound at 2 h, 5 µM ([5]; male, pig, K2-EDTA plasma): 0.186
body mass, preliminary safety assessment [10, 21]: stable
overall result of preliminary safety assessment [10, 21]: safe
effect on body weight of treated mice [10, 22]: did not display any significant effect
impact on overall behavior [10, 22]: did not induce any negative impact
half-life at 1 µM ([3]; male, rat, K2-EDTA plasma): 13.1 h
fraction unbound at 2 h, 5 µM ([6]; male, rabbit, K2-EDTA plasma): 0.183
fraction unbound at 2 h, 5 µM ([7]; male, dog, K2-EDTA plasma): 0.154
fraction unbound at 2 h, 5 µM ([8]; male, rat, K2-EDTA plasma): 0.066
maximal intranasal dose without any signs of toxicity or dysfunction [11]: The maximal intranasal dose of AmyP53 without any signs of toxicity or dysfunction, is greater or equal to 5 mg/kg BW in both male and female Wistar rats.
maximal tolerated dose, one-week intranasal administration [12]: > 5 mg/kg body weight
maximal tolerated dose, one-week intravenous administration [12]: > 80 mg/kg
half-life at 1 µM ([4]; male, pig, K2-EDTA plasma): 6.07 h
intranasal no-observed adverse effect level (NOAEL) ([13]; male and female Sprague Dawley rats, GLP, every day for 28 days followed by 14 days of recovery): 5 mg/kg BW/day
tolerability of repeated intranasal administration, 28 days ([13]; male and female rats, 0.1, 1.0 and 5.0 mg/kg body weight/day, 28 days and 14 days of recovery): well tolerated
half-life of AmyP53 in the brain ([14]; approximate statement in discussion): about 1 h
Cmax in brain tissue [14, 23]: 1766 ng/mL
T1/2 in brain tissue [14, 23]: 1.02 h
Tmax in brain tissue [14, 23]: 5 min

Other lines, results leading:

t1/2 in dog plasma [1, 19]: 1.73 h
t1/2 in rabbit plasma [2, 19]: 0.283 h
t1/2 in rat plasma [3, 19]: 3.78 h
t1/2 in mini-pig plasma [4, 19]: 2.98 h
Molecule: CC(C)[N+](C)(CCOC(=O)C1c2ccccc2Oc2ccccc21)C(C)C [Propantheline, Propantheline bromide, reference compound]

bound to plasma protein % [15]: 81.7%
bound to plasma protein % [16]: 81.4%
bound to plasma protein % [17]: 84.6%
bound to plasma protein % [18]: 93.4%
Molecule: KEGVLYVGHHTK [AmyP53]
